This is an account of results in ChEMBL document CHEMBL1828575, “Design, synthesis and antiproliferative activities of biarylolefins based on polyhydroxylated and carbohydrate scaffolds” (Eur J Med Chem, 2011).

Calls of active or inactive are those of the source. No cut-off for these calls is given here.

The nature of assay [1]: Cytotoxicity against human NCI60 cells assessed as cellular growth at 10 uM after 48 hrs by SRB assay relative to untreated control. Type of assay: functional. In short, it runs like this:
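NCI-60 panel lines grown in RPMI 1640 with 5% FBS and 2 mM L-glutamine. Plated at 5000–40,000 cells/well and preincubated 24 h at 37 °C, 5% CO₂, with time-zero plates fixed in TCA. Compounds, dissolved in DMSO and diluted in medium, were applied for 48 h. Cells were TCA-fixed (10% final for adherent, 16% for suspension) and stained with 0.4% SRB in 1% acetic acid. Dye was solubilised in 10 mM Tris base and read at 515 nm; growth was expressed as a percentage of untreated control.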
(In general: The SRB assay estimates cell density from bound dye.)

Assay [2] concerns PC-3. Kind of assay: Cytotoxicity against human PC3 cells at 10^-6 M after 72 hrs by MTS assay. In kind it is functional. As to conditions: PC-3, 72 h, read-out: GI. In short, it runs like this: (§1)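 Preliminary screen at 10^-5 and 10^-6 M. Cells were grown in RPMI with 10% fetal calf serum plus penicillin, streptomycin and fungizone under 5% CO₂, plated in 96-well plates, and dosed 24 h later from DMSO stocks (1% DMSO final, same in controls). After 72 h, MTS was added for 3 h at 37 °C and absorbance read at 490 nm. Inhibition was calculated as (1 − OD treated/OD control) × 100, in triplicate.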
(In general: Formazan colour is commonly taken as a measure of viable cells.)

For assay [3], the system named is SF-268. Kind of assay: Cytotoxicity against human SF268 cells at 10^-6 M after 72 hrs by MTS assay. In kind it is functional. To be noted: SF-268, 72 h, read-out: GI. A digest of the protocol:
as §1

Assay [4] deals with SK-OV-3. Kind of assay: Cytotoxicity against human SKOV3 cells at 10^-6 M after 72 hrs by MTS assay. To be noted: SK-OV-3, 72 h, read-out: GI. In kind it is functional. In short, it runs like this: as §1
The subject of assay [5] is OVCAR-8. Kind of assay: Cytotoxicity against human OVCAR8 cells at 10^-6 M after 72 hrs by MTS assay. In kind it is functional. As to conditions: OVCAR-8, 72 h, read-out: GI. A digest of the protocol:
as §1

The subject of assay [6] is MIA PaCa-2. Kind of assay: Cytotoxicity against human MIAPaCa2 cells at 10^-6 M after 72 hrs by MTS assay. Type of assay: functional. To be noted: MIA PaCa-2, 72 h, read-out: GI.
Assay [7] relates to HL-60. Kind of assay: Cytotoxicity against human HL60 cells at 10^-6 M after 72 hrs by MTS assay. In kind it is functional. As to conditions: HL-60, 72 h, read-out: GI. In short, it runs like this:
(§2)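 Cells grown in RPMI with 10% fetal calf serum, penicillin, streptomycin and fungizone under 5% CO₂. Plated in 96-well plates and dosed 24 h later with compound in DMSO (1% final DMSO; controls got DMSO alone). After 72 h, MTS was added for 3 h at 37 °C and A490 read. Inhibition = (1 − OD treated/OD control) × 100, in triplicate.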

Assay [8] can be described thus: Cytotoxicity against human HL60R cells at 10^-6 M after 72 hrs by MTS assay. As to conditions: read-out: GI. Type of assay: functional. A digest of the protocol:
as §2

Assay [9] relates to K562. Kind of assay: Cytotoxicity against human K562 cells at 10^-6 M after 72 hrs by MTS assay. To be noted: K562, 72 h, read-out: GI. Type of assay: functional. In short, it runs like this: as §2
In assay [10] the test system is HCT-116. Kind of assay: Cytotoxicity against human HCT116 cells at 10^-5 M after 72 hrs by MTS assay. To be noted: HCT-116, 72 h, read-out: GI. In kind it is functional. A digest of the protocol:
as §2

The subject of assay [11] is HT-29. Kind of assay: Cytotoxicity against human HT-29 cells at 10^-5 M after 72 hrs by MTS assay. Type of assay: functional. As to conditions: HT-29, 72 h, read-out: GI. A digest of the protocol:
as §2

For assay [12], the system named is HCT-15. Kind of assay: Cytotoxicity against human HCT15 cells at 10^-5 M after 72 hrs by MTS assay. In kind it is functional. To be noted: HCT-15, 72 h, read-out: GI. In short, it runs like this: as §2
The test system of assay [13] is MCF7. Kind of assay: Cytotoxicity against human MCF7 cells at 10^-5 M after 72 hrs by MTS assay. In kind it is functional. To be noted: MCF7, 72 h, read-out: GI.
The nature of assay [14]: Cytotoxicity against human MDA231 cells at 10^-5 M after 72 hrs by MTS assay. In kind it is functional. To be noted: MDA-MB-231, 72 h, read-out: GI. A digest of the protocol: as §1
Assay [15] relates to A549. Kind of assay: Cytotoxicity against human A549 cells at 10^-5 M after 72 hrs by MTS assay. Type of assay: functional. As to conditions: A549, 72 h, read-out: GI. In short, it runs like this:
as §2

The test system of assay [16] is PC-3. Kind of assay: Cytotoxicity against human PC3 cells at 10^-5 M after 72 hrs by MTS assay. In kind it is functional. As to conditions: PC-3, 72 h, read-out: GI. In short, it runs like this:
as §1

For assay [17], the system named is SF-268. Kind of assay: Cytotoxicity against human SF268 cells at 10^-5 M after 72 hrs by MTS assay. Type of assay: functional. As to conditions: SF-268, 72 h, read-out: GI. A digest of the protocol:
as §1

Assay [18] concerns SK-OV-3. Kind of assay: Cytotoxicity against human SKOV3 cells at 10^-5 M after 72 hrs by MTS assay. In kind it is functional. As to conditions: SK-OV-3, 72 h, read-out: GI. In short, it runs like this: as §1
Assay [19] concerns OVCAR-8. Kind of assay: Cytotoxicity against human OVCAR8 cells at 10^-5 M after 72 hrs by MTS assay. In kind it is functional. To be noted: OVCAR-8, 72 h, read-out: GI. In short, it runs like this: as §1
The subject of assay [20] is MIA PaCa-2. Kind of assay: Cytotoxicity against human MIAPaCa2 cells at 10^-5 M after 72 hrs by MTS assay. Type of assay: functional. To be noted: MIA PaCa-2, 72 h, read-out: GI.
Assay [21] relates to HL-60. Kind of assay: Cytotoxicity against human HL60 cells at 10^-5 M after 72 hrs by MTS assay. Type of assay: functional. As to conditions: HL-60, 72 h, read-out: GI. In short, it runs like this: as §2
Assay [22] can be described thus: Cytotoxicity against human HL60R cells at 10^-5 M after 72 hrs by MTS assay. In kind it is functional, HL-60. As to conditions: read-out: GI. In short, it runs like this: as §2
Assay [23] concerns K562. Kind of assay: Cytotoxicity against human K562 cells at 10^-5 M after 72 hrs by MTS assay. In kind it is functional. To be noted: K562, 72 h, read-out: GI. In short, it runs like this:
as §2

The subject of assay [24] is HCT-116. Kind of assay: Cytotoxicity against human HCT116 cells at 10^-6 M after 72 hrs by MTS assay. In kind it is functional. To be noted: HCT-116, 72 h, read-out: GI. A digest of the protocol: as §2
Assay [25] concerns HT-29. Kind of assay: Cytotoxicity against human HT-29 cells at 10^-6 M after 72 hrs by MTS assay. In kind it is functional. As to conditions: HT-29, 72 h, read-out: GI. A digest of the protocol:
as §2

Assay [26] concerns HCT-15. Kind of assay: Cytotoxicity against human HCT15 cells at 10^-6 M after 72 hrs by MTS assay. Type of assay: functional. As to conditions: HCT-15, 72 h, read-out: GI. A digest of the protocol: as §2
Assay [27] concerns MCF7. Kind of assay: Cytotoxicity against human MCF7 cells at 10^-6 M after 72 hrs by MTS assay. In kind it is functional. As to conditions: MCF7, 72 h, read-out: GI.
Assay [28] can be described thus: Cytotoxicity against human MDA231 cells at 10^-6 M after 72 hrs by MTS assay. In kind it is functional. As to conditions: MDA-MB-231, 72 h, read-out: GI. In short, it runs like this:
as §1

In assay [29] the test system is A549. Kind of assay: Cytotoxicity against human A549 cells at 10^-6 M after 72 hrs by MTS assay. Type of assay: functional. As to conditions: A549, 72 h, read-out: GI. In short, it runs like this:
as §2

The species entered for a further assay is Ovis aries. Kind of assay: Inhibition of sheep brain tubulin polymerization at 10 uM. A digest of the protocol: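 Microtubule protein from sheep brain, purified by two assembly/disassembly cycles (37 °C/0 °C), in 100 mM MES pH 6.6, 1 mM EGTA, 0.5 mM MgCl₂. Compounds in DMSO were tested at a single concentration, with incubation at 37 °C for 10 min and then 0 °C for 5 min before measuring assembly rate, following a modified Guénard protocol.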

In the case of `COc1cc(/C(=C2\O[C@@H]([C@H](O)CO)[C@H]3OC(C)(C)O[C@@H]23)c2ccc3c(c2)OCO3)cc(OC)c1OC`, the Activity in [1] is given as 106%.

For the compound `COc1cc(/C(=C2\O[C@@H]([C@H]3COC(C)(C)O3)[C@H]3OC(C)(C)O[C@@H]23)c2cccc([N+](=O)[O-])c2)cc(OC)c1OC`, the inhibition of growth at 1 µM in the assay on PC-3 [2] was 2%; with SF-268 [3] it was 12%; in the assay on SK-OV-3 [4], 15%; in the assay with OVCAR-8 [5], 0%; in the assay with MIA PaCa-2 [6] it was 4%; in the assay on HL-60 [7], 2%. Further, the inhibition of growth at 1 µM was found to be 13% in [8]; 8% in the assay with K562 [9]; 5% in the assay with HCT-116 [24]; 7% with HT-29 [25]; 6% in the assay with HCT-15 [26]; 7% in the assay on MCF7 [27]. Besides, the values for the inhibition of growth at 1 µM (in [28]; in the assay on A549 [29]) were 0% and 10%, respectively. Further, the inhibition of growth at 10 µM in the assay with HCT-116 [10] is 8%; in the assay with HT-29 [11], 0%; in the assay on HCT-15 [12] it was 5%; in the assay with MCF7 [13] it was 11%; in assay [14], 16%; with A549 [15] it was 12%. In addition, the inhibition of growth at 10 µM amounted to 0% with PC-3 [16]; 20% in the assay on SF-268 [17]; 40% with SK-OV-3 [18]; 0% with OVCAR-8 [19]; 0% in the assay with MIA PaCa-2 [20]; 22% in the assay with HL-60 [21]. Further, the inhibition of growth at 10 µM stood at 29% in assay [22] and 9% in the assay on K562 [23].

As for `COc1cc(/C(=C2\O[C@@H]([C@H]3COC(C)(C)O3)[C@H]3OC(C)(C)O[C@@H]23)c2ccc3c(c2)OCO3)cc(OC)c1OC`, the Activity in assay [1] came out at 61%.

As for `COc1cc(/C(=C2\O[C@@H]([C@H](O)CO)[C@H]3OC(C)(C)O[C@@H]23)c2ccc3ccccc3c2)cc(OC)c1OC`, in assay [1], the Activity is on record as 96%.

`COc1ccc(C(=C(COC(C)=O)COC(C)=O)c2cc(OC)c(OC)c(OC)c2)cc1O[Si](C)(C)C(C)(C)C`: the “tubulin polymerization inhibition call (active/not active)” value in the assay listed under Ovis aries is “inactive”.

Consider `COc1ccc(/C(=C2/O[C@@H]([C@H](O)CO)[C@H]3OC(C)(C)O[C@@H]23)c2cc(OC)c(OC)c(OC)c2)cc1O`, for which the Activity in assay [1] was found to be 79%.

Take `COc1cc(C(=C2O[C@@H]([C@H]3COC(C)(C)O3)[C@H]3OC(C)(C)O[C@@H]23)c2cc(OC)c(OC)c(OC)c2)cc(OC)c1OC`: the Activity in assay [1] was found to be 105%.
